# Reference: ChEMBL document CHEMBL4177578, “Synthesis, pharmacological activities and molecular docking studies of pyrazolyltriazoles as anti-bacterial and anti-inflammatory agents” (Bioorg Med Chem, 2017)
# Test system: U-937
# Assay: Anti-inflammatory activity in human U937 cells assessed as inhibition of LPS-induced TNFalpha production at 10 uM pre-incubated for 1 hr before LPS stimulation for 24 hrs by ELISA method
# Assay type: functional
# Conditions: not given
# How it was run: (§1)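 Human U937 cells grown in RPMI1640 with 10% FBS at 37 °C, 5% CO2. Differentiated with PMA 30 ng/ml for 24 h. Test compounds added for 1 h, then LPS 1 µg/ml for 24 h. TNF-α and IL-6 in supernatant measured by ELISA. Three independent experiments.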
row,Structure (SMILES),inhibition at 10 µM [%]
1,OCc1cn(Cc2cn(-c3ccc(Cl)cc3)nc2-c2ccccc2)nn1,12.7
2,OCc1cn(-c2ccc(Cl)cc2)nc1-c1ccccc1,2.61
3,Cc1ccc(-n2cc(Cn3cc(CO)nn3)c(-c3ccccc3)n2)cc1,31.2
4,COc1ccc(C2CNC(=O)C2)cc1OC1CCCC1 (stereo not given) [ROLIPRAM],59.1

# Test system: Micrococcus luteus
# Assay: Antimicrobial activity against Micrococcus luteus at 1 mg/ml incubated for 20 to 30 mins followed by incubation for 24 hrs at 37 degC by agar plate method
# Assay type: functional
# Conditions: read-out: DIZ
# How it was run: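 Agar well diffusion on nutrient agar. Plates swabbed with 60 µL inoculum; 8 mm wells loaded with 100 µL of compound at 1.0 mg/mL. Held 20–30 min at 4 °C for diffusion, then 24 h at 37 °C. Inhibition zone diameter read in mm. Triplicate.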
row,Structure (SMILES),zone of inhibition at 1000 µg/mL [mm]
1,OCc1cn(Cc2cn(-c3ccc(Cl)cc3)nc2-c2ccccc2)nn1,11.5
2,OCc1cn(-c2ccc(Cl)cc2)nc1-c1ccccc1,26.5

# Test system: Salmonella typhi
# Assay: Antimicrobial activity against Salmonella typhi at 1 mg/ml incubated for 20 to 30 mins followed by incubation for 24 hrs at 37 degC by agar plate method
# Assay type: functional, Salmonella enterica subsp. enterica serovar Typhi
# Conditions: Salmonella enterica; read-out: DIZ
# How it was run: (§2)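 Agar well diffusion on nutrient agar. Plates swabbed with 60 µL inoculum, 8 mm wells loaded with 100 µL sample at 1.0 mg/mL, streptomycin standard and control in separate wells. Plates held 20–30 min at 4 °C for diffusion, then 24 h at 37 °C. Zone diameter read in mm; triplicate.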
row,Structure (SMILES),zone of inhibition at 1000 µg/mL [mm]
1,OCc1cn(Cc2cn(-c3ccc(Cl)cc3)nc2-c2ccccc2)nn1,19.5
2,OCc1cn(-c2ccc(Cl)cc2)nc1-c1ccccc1,21.5
3,Cc1ccc(-n2cc(Cn3cc(CO)nn3)c(-c3ccccc3)n2)cc1,19

# Test system: Salmonella paratyphi
# Assay: Antimicrobial activity against Salmonella paratyphi at 1 mg/ml incubated for 20 to 30 mins followed by incubation for 24 hrs at 37 degC by agar plate method
# Assay type: functional, Salmonella enterica subsp. enterica serovar Paratyphi A
# Conditions: Salmonella enterica; read-out: DIZ
# How it was run: as §2
row,Structure (SMILES),zone of inhibition at 1000 µg/mL [mm]
1,OCc1cn(Cc2cn(-c3ccc(Cl)cc3)nc2-c2ccccc2)nn1,16.5
2,OCc1cn(-c2ccc(Cl)cc2)nc1-c1ccccc1,18
3,Cc1ccc(-n2cc(Cn3cc(CO)nn3)c(-c3ccccc3)n2)cc1,11.5

# Test system: Micrococcus luteus
# Assay: Antimicrobial activity against Micrococcus luteus incubated for 12 to 16 hrs by tube dilution method
# Assay type: functional
# Conditions: not given
# How it was run: (§3)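 Tube dilution, serial from 500 to 1.9 µg/mL, plus drug-free control tube. Each tube inoculated with 1 mL culture at OD 0.2, incubated 37 °C for 12–16 h. MIC is the lowest concentration with no growth by turbidity. MBC is found by plating each tube on nutrient agar: the lowest concentration at which all cells are killed.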
row,Structure (SMILES),MIC [µg/mL]
1,OCc1cn(-c2ccc(Cl)cc2)nc1-c1ccccc1,3.9

# Test system: Micrococcus luteus
# Assay: Antimicrobial activity against Micrococcus luteus incubated for 12 to 16 hrs followed by plating in nutrient agar by tube dilution method
# Assay type: functional
# Conditions: not given
# How it was run: as §3
row,Structure (SMILES),MBC [µg/mL]
1,OCc1cn(-c2ccc(Cl)cc2)nc1-c1ccccc1,7.81

# Test system: Salmonella typhi
# Assay: Antimicrobial activity against Salmonella typhi incubated for 12 to 16 hrs by tube dilution method
# Assay type: functional, Salmonella enterica subsp. enterica serovar Typhi
# Conditions: Salmonella enterica
# How it was run: (§4)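 Broth tube dilution, two-fold serial dilutions from 500 to 1.9 µg/mL plus a drug-free control tube. Each tube inoculated with 1 mL culture at OD 0.2 (~McFarland standard), 37 °C for 12-16 h. Turbidity compared with the control tube. MIC is the lowest concentration giving complete growth inhibition.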
row,Structure (SMILES),MIC [µg/mL]
1,OCc1cn(-c2ccc(Cl)cc2)nc1-c1ccccc1,62.5

# Test system: Salmonella typhi
# Assay: Antimicrobial activity against Salmonella typhi incubated for 12 to 16 hrs followed by plating in nutrient agar by tube dilution method
# Assay type: functional, Salmonella enterica subsp. enterica serovar Typhi
# Conditions: Salmonella enterica
# How it was run: (§5)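 After 12-16 h at 37 °C in tube dilution (500 to 1.9 µg/mL; 1 mL inoculum at OD 0.2), the culture from each tube was plated on nutrient agar. MBC is the concentration at which cells are completely killed.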
row,Structure (SMILES),MBC [µg/mL]
1,OCc1cn(-c2ccc(Cl)cc2)nc1-c1ccccc1,125

# Test system: Salmonella paratyphi
# Assay: Antimicrobial activity against Salmonella paratyphi incubated for 12 to 16 hrs by tube dilution method
# Assay type: functional, Salmonella enterica subsp. enterica serovar Paratyphi A
# Conditions: Salmonella enterica
# How it was run: as §4
row,Structure (SMILES),MIC [µg/mL]
1,OCc1cn(-c2ccc(Cl)cc2)nc1-c1ccccc1,31.2

# Test system: Salmonella paratyphi
# Assay: Antimicrobial activity against Salmonella paratyphi incubated for 12 to 16 hrs followed by plating in nutrient agar by tube dilution method
# Assay type: functional, Salmonella enterica subsp. enterica serovar Paratyphi A
# Conditions: Salmonella enterica
# How it was run: as §5
row,Structure (SMILES),MBC [µg/mL]
1,OCc1cn(-c2ccc(Cl)cc2)nc1-c1ccccc1,62.5

# Test system: not listed separately
# Assay: Anti-inflammatory activity at 50 ug/ml using bovine serum albumin and egg albumin proteins incubated at 37 degC for 20 mins and then heated to 95 degC for 20 mins by UV-visible Spectrophotometry based protein denaturation method
# Assay type: functional
# Conditions: not given
# How it was run: (§6)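 Albumin (bovine serum or egg) at 1% in 50 mM sodium phosphate buffer pH 6.4. Mixture is 0.1 ml test sample (1 mg/ml) plus 0.2 ml albumin, made to 5 ml with buffer. Held 37 °C for 20 min, then 95 °C for 20 min. Cooled to room temperature, turbidity read at 660 nm. % inhibition = (Abs control − Abs sample)/Abs control × 100. Triplicate, averaged.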
row,Structure (SMILES),inhibition [%]
1,OCc1cn(Cc2cn(-c3ccc(Cl)cc3)nc2-c2ccccc2)nn1,55.2
2,OCc1cn(-c2ccc(Cl)cc2)nc1-c1ccccc1,76.7
3,Cc1ccc(-n2cc(Cn3cc(CO)nn3)c(-c3ccccc3)n2)cc1,66.4

# Test system: not listed separately
# Assay: Anti-inflammatory activity at 100 ug/ml using bovine serum albumin and egg albumin proteins incubated at 37 degC for 20 mins and then heated to 95 degC for 20 mins by UV-visible Spectrophotometry based protein denaturation method
# Assay type: functional
# Conditions: not given
# How it was run: as §6
row,Structure (SMILES),inhibition [%]
1,OCc1cn(Cc2cn(-c3ccc(Cl)cc3)nc2-c2ccccc2)nn1,78.5
2,OCc1cn(-c2ccc(Cl)cc2)nc1-c1ccccc1,92.2
3,Cc1ccc(-n2cc(Cn3cc(CO)nn3)c(-c3ccccc3)n2)cc1,83.6

# Test system: not listed separately
# Assay: Anti-inflammatory activity using bovine serum albumin and egg albumin proteins incubated at 37 degC for 20 mins and then heated to 95 degC for 20 mins by UV-visible Spectrophotometry based protein denaturation method
# Assay type: functional
# Conditions: not given
# How it was run: as §6
row,Structure (SMILES),IC50 [µg/mL]
1,OCc1cn(Cc2cn(-c3ccc(Cl)cc3)nc2-c2ccccc2)nn1,63.74
2,OCc1cn(-c2ccc(Cl)cc2)nc1-c1ccccc1,54.21
3,Cc1ccc(-n2cc(Cn3cc(CO)nn3)c(-c3ccccc3)n2)cc1,59.79

# Test system: U-937
# Assay: Anti-inflammatory activity in human U937 cells assessed as inhibition of LPS-induced TNFalpha production pre-incubated for 1 hr before LPS stimulation for 24 hrs by ELISA method
# Assay type: functional, cell-based
# Conditions: not given
# How it was run: as §1
row,Structure (SMILES),IC50 [µM]
1,Cc1ccc(-n2cc(Cn3cc(CO)nn3)c(-c3ccccc3)n2)cc1,21.4
2,COc1ccc(C2CNC(=O)C2)cc1OC1CCCC1 (stereo not given) [ROLIPRAM],1.12

# Test system: U-937
# Assay: Anti-inflammatory activity in human U937 cells assessed as inhibition of LPS-induced IL6 production at 10 uM pre-incubated for 1 hr before LPS stimulation for 24 hrs by ELISA method
# Assay type: functional
# Conditions: not given
# How it was run: as §1
row,Structure (SMILES),inhibition at 10 µM [%]
1,OCc1cn(Cc2cn(-c3ccc(Cl)cc3)nc2-c2ccccc2)nn1,38.8
2,OCc1cn(-c2ccc(Cl)cc2)nc1-c1ccccc1,21.6
3,Cc1ccc(-n2cc(Cn3cc(CO)nn3)c(-c3ccccc3)n2)cc1,50.4
4,COc1ccc(C2CNC(=O)C2)cc1OC1CCCC1 (stereo not given) [ROLIPRAM],53.5

# Test system: U-937
# Assay: Anti-inflammatory activity in human U937 cells assessed as inhibition of LPS-induced IL6 production pre-incubated for 1 hr before LPS stimulation for 24 hrs by ELISA method
# Assay type: functional, cell-based
# Conditions: not given
# How it was run: as §1
row,Structure (SMILES),IC50 [µM]
1,Cc1ccc(-n2cc(Cn3cc(CO)nn3)c(-c3ccccc3)n2)cc1,8.7
2,COc1ccc(C2CNC(=O)C2)cc1OC1CCCC1 (stereo not given) [ROLIPRAM],1.17
